# PMC10008514 (Chemical communications (Cambridge, England), 2023)
# “Also recorded” adds a separate entry of the source. Read-outs that look alike come from different tables or passages of the source.
# What was measured:
# [1] = target: human carbonic anhydrase II (hCAII) (Homo sapiens, UniProt P00918); assay: hCAII inhibition assay; format: biochemical
# [2] = target: T1, matrix metalloproteinase-2 (MMP-2) (Homo sapiens, UniProt P08253); assay: MMP-2 inhibition assay; format: biochemical
# T1 sequence (P08253 110-660): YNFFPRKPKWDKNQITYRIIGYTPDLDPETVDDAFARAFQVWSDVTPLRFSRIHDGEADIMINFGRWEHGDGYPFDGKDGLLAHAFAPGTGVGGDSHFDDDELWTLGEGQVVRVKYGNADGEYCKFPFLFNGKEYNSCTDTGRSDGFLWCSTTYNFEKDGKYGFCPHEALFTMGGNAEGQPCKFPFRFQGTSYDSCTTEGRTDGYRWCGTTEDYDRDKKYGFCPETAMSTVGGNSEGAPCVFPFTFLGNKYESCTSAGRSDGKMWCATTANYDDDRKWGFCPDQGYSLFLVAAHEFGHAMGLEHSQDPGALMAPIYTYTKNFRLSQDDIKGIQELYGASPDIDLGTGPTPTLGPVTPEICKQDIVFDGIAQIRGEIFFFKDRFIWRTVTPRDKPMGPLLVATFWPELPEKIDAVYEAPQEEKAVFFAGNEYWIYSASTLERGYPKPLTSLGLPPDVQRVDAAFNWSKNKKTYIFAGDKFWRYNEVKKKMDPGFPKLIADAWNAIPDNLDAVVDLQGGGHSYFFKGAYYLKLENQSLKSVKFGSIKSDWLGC
# [3] = Reaction with L-cysteine methyl ester; format: physicochemical; settings: equimolar 13, 24 h, 10% acetonitrile 90% water, pH 7.4, 1.25 mM
# Summary of the method: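 Test compound and L-cysteine methyl ester were mixed in equimolar amounts at a final concentration of 1.25 mM. The solvent was 10% acetonitrile and 90% water at pH 7.4. The mixture was incubated for 24 h before analysis.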
# Reactivity with DTNB = format: physicochemical; settings: compound:DTNB 1:10, incubation 90 min, absorbance 412 nm
# hCAII = settings: read-out: Ki hCAII; reported inhibitor; cited from earlier work
SMILES,IC50 [1],IC50 [2],"Reactivity with L-cysteine methyl ester (13), disulfide formation by HPLC [3]",Percent reactivity (conversion) with DTNB (Reactivity with DTNB),Ki (hCAII),"IC50 ([1]; read-out: IC50 hCAII, ± 95% confidence interval)",IC50 hCAII ([1]; ± 95% confidence interval),"IC50 ([2]; read-out: IC50 MMP-2, ± 95% confidence interval)"
"S=C1Cc2ccccc2N1 [Compound 5, 2-indolinethione]",3.42 ± 0.34 µM,76.6 ± 4.26 µM,stable in the presence of 13,,,,,
"Oc1ccccc1S [Compound 11, 2-mercaptophenol, reference compound]",19.4 ± 5.15 µM,> 200 µM,generate disulfide products with 13,essentially quantitative conversion; also recorded: essential quantitative disulfide formation,0.63 µM,,,
"S=c1[nH]c2ccccc2o1 [Compound 1, benzo[d]oxazole-2-(3H)-thione]",,,most stable compounds,most stable compounds,0.97 µM,> 200 µM,not active,> 200 µM
"C[C@H](CS)C(=O)N1CCC[C@H]1C(=O)O [Compound 12, captopril]",,,,essentially quantitative conversion; also recorded: essential quantitative disulfide formation,,,,
